Screening data deposited in PubChem by several laboratories.
Beta2AR agonist = beta2AR agonists driving receptor internalization, primary screen, cell-based, FAP fluorogen, flow cytometry | Beta-2 adrenergic receptor (Homo sapiens), P07550 | Am2.2-beta2AR cells | response, % (test concentration not listed) | actives 0.43% (n = 340,000) | AID 504454, 2011;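 active = response above a set limit, near 3 SD of response in nonfluorescent compounds, cut at about 42% in these data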
APJ agonist = agonists of human apelin receptor APJ, primary screen, CHO-K1 cells, PathHunter beta-arrestin, luminescence. P35414. 0% DMSO wells, 100% apelin. activation, % at 20 µM. actives 0.11% (n = 330,000). AID 2520, 2010;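 active = activation more than six SD over the plate average, tested at 20 µM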;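 also: 0% = DMSO alone and 100% = apelin-13 at 10 nM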
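Test system: CHO-K1 APJ beta-arrestin complementation cell line. Amount: cell density 1000 per well. Controls: DMSO negative, 10 nM Apelin-13 positive. Signal: luminescent beta-gal fragment complementation, chemiluminescent substrate. Read-out basis: agonist-driven arrestin binding to APJ. Timing: compound stimulation 90 min at 25 °C, detection 60 min.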
CXCR6 block = CXCR6 receptor inhibitors, primary screen, cell-based, beta-arrestin, luminescence, CHO-K1 PathHunter, 1536-well; inhibition, % at 20 µM; actives 0.36% (n = 360,000); AID 602244, 2012; in the data active = inhibition above about 34%, passing the limit was not always enough;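 also: antagonist mode with CXCL16 agonist at 10 nM final; 0% = 10 nM CXCL16 with DMSO and 100% = unstimulated wells without agonist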
Target sequence (O00574 whole entry, looked up): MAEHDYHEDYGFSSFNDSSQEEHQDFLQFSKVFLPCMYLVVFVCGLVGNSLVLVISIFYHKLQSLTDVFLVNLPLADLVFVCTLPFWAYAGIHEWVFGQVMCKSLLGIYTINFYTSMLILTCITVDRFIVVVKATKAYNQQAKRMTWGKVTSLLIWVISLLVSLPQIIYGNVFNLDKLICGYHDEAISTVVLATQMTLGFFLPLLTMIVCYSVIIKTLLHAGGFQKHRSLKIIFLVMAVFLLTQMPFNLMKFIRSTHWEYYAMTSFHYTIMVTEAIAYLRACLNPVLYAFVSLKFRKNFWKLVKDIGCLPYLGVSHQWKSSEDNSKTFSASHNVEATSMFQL
APJ antagonist = antagonists of human apelin receptor APJ, primary screen, CHO-K1 cells, beta-arrestin complementation, luminescence. P35414. inhibition, % at 20 µM. actives 0.32% (n = 330,000). AID 2521, 2010;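 active = inhibition above about 40% at 20 µM, limit read from the data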;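 also: cells challenged with 10 nM apelin-13 agonist together with compound; plate controls were apelin-13 plus DMSO wells for no effect and DMSO wells lacking apelin-13 for full effect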
CCR6 antagonist = CCR6 receptor antagonists, primary screen, cell-based, CHO-K1, luminescence, beta-arrestin, uHTS | CHO-K1 CCR6 PathHunter beta-arrestin, CCL20-stimulated | inhibition, % at 20 µM | actives 0.49% (n = 340,000) | AID 493098, 2011;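 active = compounds whose inhibition of the agonist-driven luminescence signal at 20 µM reaches about 50%, limit read from the data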;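 also: cells stimulated with CCL20 at 14 nM final; plate controls were DMSO with CCL20 for no effect and DMSO without agonist for full effect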
PfG6PD inh = PfG6PD enzyme inhibitors, primary screen, biochemical, fluorescence intensity, uHTS | AID 504690, 2011 | glucose-6-phosphate dehydrogenase-6-phosphogluconolactonase (Plasmodium falciparum 3D7) | actives 0.78% (n = 350,000) | PfGluPho enzyme, NADPH resazurin-diaphorase fluorescence | inhibition, % at 20 µM;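 active = inhibition reaching at least a set limit at 20 µM in the primary screen, cut at about 59% in these data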;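 also: 0% = DMSO wells with substrate and 100% = DMSO wells lacking glucose-6-phosphate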
Numbers without * were called inactive; ! = not confirmed by another sample. Most compounds without a hit are left out; they make up all but 1.7% or so of the library.

Results for COC1=C/C(=C/c2c(O)c(C#N)c3ccccn23)C=CC1=O ?
Beta2AR agonist: 19; APJ agonist: -4; CXCR6 block: 32; APJ antagonist: 33; CCR6 antagonist: 56*; PfG6PD inh: 25

How did Cc1ccc(-c2[nH]ncc2C(=O)c2ccc(Br)cc2)c(O)c1 do in these assays?
Beta2AR agonist: -8; APJ agonist: -3; CXCR6 block: 2; APJ antagonist: 6; CCR6 antagonist: 13; PfG6PD inh: 11

What do the screens show for `COc1cc(C(=O)O/N=C(\N)Cc2ccc([N+](=O)[O-])cc2)cc(OC)c1OC`?
Beta2AR agonist: 1; APJ agonist: 13; CXCR6 block: -15; APJ antagonist: -53; CCR6 antagonist: -23; PfG6PD inh: 8

Results for CCOC(=O)COc1ccc(/C=C2\NC(=S)N(CC)C2=O)cc1 ?
Beta2AR agonist: 66*; APJ agonist: -1; CXCR6 block: -10; APJ antagonist: -13; CCR6 antagonist: 1; PfG6PD inh: -12

What do the screens show for `COc1cc(/C=N/NC(=O)C(Cc2c[nH]c3ccccc23)NC(=O)OCC(C)C)cc([N+](=O)[O-])c1O` (stereo unspecified)?
Beta2AR agonist: 1; APJ agonist: -3; CXCR6 block: 14; APJ antagonist: 44*; CCR6 antagonist: 32; PfG6PD inh: -2

Results for Cc1nnc(NC(=O)c2ccc3c(c2)OCO3)s1 ?
Beta2AR agonist: -3; APJ agonist: -2; CXCR6 block: 6; APJ antagonist: -5; CCR6 antagonist: 6; PfG6PD inh: 17

Results for Cc1ccc(Sc2ncccc2COC(=O)Nc2ccccc2)cc1 ?
Beta2AR agonist: 4; APJ agonist: -2; CXCR6 block: -5; APJ antagonist: 13; CCR6 antagonist: 37; PfG6PD inh: 9

How did O=[N+]([O-])c1ccc(N=Cc2sc3ccccc3c2O)cc1 do in these assays?
Beta2AR agonist: 20; APJ agonist: -3; CXCR6 block: -8; APJ antagonist: 1; CCR6 antagonist: 52*; PfG6PD inh: -12

What do the screens show for `COC(=O)c1ccc(COc2ccc(/C=C(\C#N)c3nc4ccccc4[nH]3)cc2OC)o1`?
Beta2AR agonist: 43*; APJ agonist: 6; CXCR6 block: -1; APJ antagonist: -22; CCR6 antagonist: 11; PfG6PD inh: -2

Results for C=CCN1C(=O)/C(=C/c2ccc(OC(C)=O)c(OCC)c2[N+](=O)[O-])SC1=S ?
Beta2AR agonist: 26; CXCR6 block: 42*; CCR6 antagonist: 54*; PfG6PD inh: 6

How did CCCN1CCCc2cc(CN)ccc21 do in these assays?
Beta2AR agonist: 12; APJ agonist: 2; CXCR6 block: -7; APJ antagonist: -40; CCR6 antagonist: 1; PfG6PD inh: 66*

Results for Cn1cnc([N+](=O)[O-])c1S(=O)(=O)Oc1ccc(Cl)cc1 ?
Beta2AR agonist: 14; CXCR6 block: 52*; CCR6 antagonist: 60*; PfG6PD inh: 13

What do the screens show for `O=C(O)c1ccc(N/N=C/c2cc3cc4c(cc3nc2Cl)OCCO4)cc1`?
Beta2AR agonist: 45*; APJ agonist: 0; CXCR6 block: 13; APJ antagonist: 22; CCR6 antagonist: 6; PfG6PD inh: 8

Results for Clc1nnc(N/N=C/c2ccccc2)c2ccccc12 ?
Beta2AR agonist: -8; APJ agonist: -3; CXCR6 block: -1; APJ antagonist: -7; CCR6 antagonist: 0; PfG6PD inh: 1

Results for COc1cccc(C(O)c2nc(-c3cccc4cccnc34)cs2)c1 (stereo unspecified) ?
CXCR6 block: 4

Results for Cc1cc(=O)oc2c(C)c(OC(C)C(=O)Nc3ccc(N4CCC(C)CC4)cc3)ccc12 (stereo unspecified) ?
Beta2AR agonist: 83*; APJ agonist: 0; CXCR6 block: 10; APJ antagonist: 1; CCR6 antagonist: 13; PfG6PD inh: -10

How did CCN(CC)c1ccc2c(c1)oc(=O)c1c(Cl)cc(=O)oc12 do in these assays?
Beta2AR agonist: -302; APJ agonist: 0; CXCR6 block: 60*; APJ antagonist: 31; CCR6 antagonist: 47; PfG6PD inh: 8

Results for CCOC(=O)c1sc2nc(N3CCOCC3)c3c(c2c1N)CCC3 ?
Beta2AR agonist: 4; APJ agonist: 11; CXCR6 block: 0; APJ antagonist: -13; CCR6 antagonist: 5; PfG6PD inh: 9

What do the screens show for `N#C/C(=C\c1ccc(O)c(O)c1)C(=O)N1CCCC1`?
Beta2AR agonist: 7; APJ agonist: -1; CXCR6 block: 20; APJ antagonist: 22; CCR6 antagonist: 19; PfG6PD inh: 3

How did C=C1C(=O)[C@@]23[C@H](O)C[C@@H]4C(C)(C)CC[C@H](O)[C@]4(C)[C@@H]2C[C@H](O)[C@@H]1[C@H]3O do in these assays?
Beta2AR agonist: 9; APJ agonist: 10; CXCR6 block: -5; APJ antagonist: -88; CCR6 antagonist: -4; PfG6PD inh: 3

What do the screens show for `Cc1cccc(NC(=O)CSc2cccc3cccnc23)c1C`?
Beta2AR agonist: -2; APJ agonist: -5; CXCR6 block: 6; APJ antagonist: 28; CCR6 antagonist: 16; PfG6PD inh: 10

Results for Cc1ccc(-c2cn(CCN)c(-c3ccc(Cl)nc3)n2)cc1 ?
Beta2AR agonist: -8; APJ agonist: -5; CXCR6 block: -3; APJ antagonist: 7; CCR6 antagonist: 3; PfG6PD inh: -10

What do the screens show for `CC(C)c1ccc2[nH]c(O)c(N=NC(=O)c3ccc(CSc4nncn4C)cc3)c2c1`?
Beta2AR agonist: 45*; APJ agonist: 0; CXCR6 block: 3; APJ antagonist: 4; CCR6 antagonist: 17; PfG6PD inh: -7

How did CN(C)c1ccc(/C=C/CNC[C@H]2O[C@@H](n3ccc(N)nc3=O)[C@H](O)[C@@H]2O)cc1 do in these assays?
CXCR6 block: 0; PfG6PD inh: 6

How did COc1ccc(/C=C2\SC(=S)NC2=O)cc1OS(=O)(=O)c1ccc(NC(C)=O)cc1 do in these assays?
Beta2AR agonist: 15; CXCR6 block: 8; CCR6 antagonist: 25; PfG6PD inh: 8

How did C=Cc1c(C)c2cc3[nH]c(cc4nc(cc5nc(cc1[nH]2)C(C)=C5CCC(=O)O)C(CCC(=O)O)=C4C)c(C)c3C=C do in these assays?
Beta2AR agonist: 45*!; APJ agonist: 0; CXCR6 block: 5; APJ antagonist: 20; CCR6 antagonist: 33; PfG6PD inh: 13

How did O=C(CSc1ccc2nnc(CCNC(=O)c3ccc(F)cc3)n2n1)NCc1ccco1 do in these assays?
Beta2AR agonist: -4; APJ agonist: -4; CXCR6 block: 4; APJ antagonist: 14; CCR6 antagonist: 9; PfG6PD inh: -18

How did Cc1ccccc1N(CC(=O)NC1CCCC1)C(=O)C1(C)CC(=O)N=C2C=CC=CN21 (stereo unspecified) do in these assays?
Beta2AR agonist: 3; APJ agonist: -4; CXCR6 block: 4; APJ antagonist: 18; CCR6 antagonist: 3; PfG6PD inh: -4
